Test results taken from ChEMBL document CHEMBL1134652, “N-Methyl scan of somatostatin octapeptide agonists produces interesting effects on receptor subtype specificity” (J Med Chem, 2001).
Where a SMILES comes first, the peptide text is derived from it. Bridges are numbered along the chain shown (N, C = ends). [ ]: non-standard residue; d: D form. NMeY = CN[C@@H](Cc1ccc(O)cc1)C(=O)O; NMeT = CN[C@H](C(=O)O)[C@@H](C)O; NMeK = CN[C@@H](CCCCN)C(=O)O; NMeC = CN[C@@H](CS)C(=O)O

Key:
[1] = target: Somatostatin receptor type 1 (Homo sapiens, UniProt P30872); test: Binding affinity was determined on cloned human somatostatin receptor-1 (hsst1)
Sequence of Somatostatin receptor type 1 (P30872 whole entry): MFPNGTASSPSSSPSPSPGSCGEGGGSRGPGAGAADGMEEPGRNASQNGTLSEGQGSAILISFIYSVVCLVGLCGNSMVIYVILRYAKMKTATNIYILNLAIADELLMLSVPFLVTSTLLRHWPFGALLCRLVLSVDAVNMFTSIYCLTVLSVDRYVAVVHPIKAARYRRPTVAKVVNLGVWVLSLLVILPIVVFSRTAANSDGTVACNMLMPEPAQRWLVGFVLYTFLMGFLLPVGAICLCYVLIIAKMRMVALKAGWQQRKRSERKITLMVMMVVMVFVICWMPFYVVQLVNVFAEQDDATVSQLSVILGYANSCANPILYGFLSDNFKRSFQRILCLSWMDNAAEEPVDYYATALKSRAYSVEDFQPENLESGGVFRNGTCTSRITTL
In short: (§1)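 Membranes from CHO-K1 cells stably transfected with human sst1, sst2 or sst4 (calcium phosphate, G418 selection), resuspended in 10 mM Tris-HCl. Filtered on GF/C; nonspecific binding measured with 1.0 μM SRIF. Kd from concentration-dependent displacement.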

[2] = target: Somatostatin receptor type 2 (Homo sapiens, UniProt P30874); test: Binding affinity was determined on cloned human somatostatin receptor-1 (hsst2); in short: as §1
Sequence of Somatostatin receptor type 2 (P30874 whole entry): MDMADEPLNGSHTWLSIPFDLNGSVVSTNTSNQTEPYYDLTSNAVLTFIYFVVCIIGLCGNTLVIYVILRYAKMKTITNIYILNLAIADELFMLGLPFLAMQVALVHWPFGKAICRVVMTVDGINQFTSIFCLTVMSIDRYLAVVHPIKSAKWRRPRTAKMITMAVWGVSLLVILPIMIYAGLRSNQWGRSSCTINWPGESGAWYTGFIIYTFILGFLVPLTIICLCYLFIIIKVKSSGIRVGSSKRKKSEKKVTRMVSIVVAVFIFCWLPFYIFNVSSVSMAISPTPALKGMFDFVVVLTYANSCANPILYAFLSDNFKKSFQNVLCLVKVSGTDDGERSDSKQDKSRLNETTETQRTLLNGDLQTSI

Rattus norvegicus = species: Rattus norvegicus; test: in vitro Agonist activity (inhibition of growth hormone release) on cultured rat pituitary cells; format: functional, cell-based; settings: Pituitary gland cell
In short: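 Anterior pituitary cells from adult male rats were dispersed with trypsin/DNase and cultured 4–5 days at about 200 000 cells/well. GH in the medium was measured by double-antibody RIA.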

[3] = target: Somatostatin receptor type 4 (Homo sapiens, UniProt P31391); test: Binding affinity was determined on cloned human somatostatin receptor-1 (hsst4)
Sequence of Somatostatin receptor type 4 (P31391 whole entry): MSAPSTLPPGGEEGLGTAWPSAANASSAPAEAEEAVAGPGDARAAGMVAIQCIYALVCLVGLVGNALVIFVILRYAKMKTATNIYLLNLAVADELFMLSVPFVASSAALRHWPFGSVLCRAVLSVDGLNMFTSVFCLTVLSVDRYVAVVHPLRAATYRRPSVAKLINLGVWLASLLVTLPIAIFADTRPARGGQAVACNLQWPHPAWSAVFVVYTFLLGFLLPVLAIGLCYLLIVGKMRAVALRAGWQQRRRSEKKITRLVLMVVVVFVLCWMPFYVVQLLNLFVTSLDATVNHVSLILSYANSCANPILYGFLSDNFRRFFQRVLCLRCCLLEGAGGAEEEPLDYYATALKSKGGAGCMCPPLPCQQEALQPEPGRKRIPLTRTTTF
In short: as §1, with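 “Tris-HCl. Incubated 30 min at 37 °C with 0.05 nM [125I]Tyr11-SRIF (sst1, sst4) or [125I]MK-678 (sst2) in HEPES pH 7.4 with BSA, MgCl2 and protease inhibitors.” for “Tris-HCl.”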

[4] = target: Somatostatin receptor type 5 (Homo sapiens, UniProt P35346); test: Binding affinity was determined on cloned human somatostatin receptor-1 (hsst5)
Sequence of Somatostatin receptor type 5 (P35346 whole entry): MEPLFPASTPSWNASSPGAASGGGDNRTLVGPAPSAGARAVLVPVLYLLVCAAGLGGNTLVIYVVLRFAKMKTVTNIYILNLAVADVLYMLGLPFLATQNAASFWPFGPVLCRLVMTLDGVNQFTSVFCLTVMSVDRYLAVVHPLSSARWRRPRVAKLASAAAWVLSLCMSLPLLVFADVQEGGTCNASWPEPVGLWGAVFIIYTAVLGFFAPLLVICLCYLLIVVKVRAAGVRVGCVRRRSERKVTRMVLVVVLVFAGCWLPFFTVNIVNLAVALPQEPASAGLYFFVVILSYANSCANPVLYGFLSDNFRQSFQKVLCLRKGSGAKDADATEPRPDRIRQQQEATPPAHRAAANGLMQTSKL

[5] = target: Somatostatin receptor type 3 (Homo sapiens, UniProt P32745); test: Binding affinity was determined on cloned human somatostatin receptor-1 (hsst3)
Sequence of Somatostatin receptor type 3 (P32745 whole entry): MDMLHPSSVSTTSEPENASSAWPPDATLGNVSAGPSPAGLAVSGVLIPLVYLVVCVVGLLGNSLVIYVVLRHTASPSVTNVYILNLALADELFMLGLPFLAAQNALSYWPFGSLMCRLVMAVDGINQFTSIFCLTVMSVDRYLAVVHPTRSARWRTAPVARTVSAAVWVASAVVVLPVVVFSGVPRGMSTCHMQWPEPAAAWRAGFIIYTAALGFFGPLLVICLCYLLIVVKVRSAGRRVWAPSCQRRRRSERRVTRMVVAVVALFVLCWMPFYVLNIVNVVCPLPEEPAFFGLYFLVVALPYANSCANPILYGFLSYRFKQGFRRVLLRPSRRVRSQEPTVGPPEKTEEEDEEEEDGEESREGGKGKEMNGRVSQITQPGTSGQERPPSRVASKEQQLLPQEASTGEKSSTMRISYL

Compound	Kd [2] [nM]	IC50 (Rattus norvegicus) [nM]	other results
CN[C@@H](Cc1ccc(O)cc1)C(=O)N[C@H]1CSSC[C@@H](C(=O)N[C@H](C(N)=O)[C@@H](C)O)NC(=O)[C@H]([C@@H](C)O)NC(=O)[C@H](CCCCN)NC(=O)[C@@H](Cc2c[nH]c3ccccc23)NC(=O)[C@H](Cc2ccccc2)NC1=O (H-[NMeY]CF[dW]KTCT-NH2; disulfide 2-7)	9.74		Kd [1]: 811 nM
C[C@@H](O)[C@H](NC(=O)[C@@H]1CSSC[C@H](NC(=O)[C@H](N)Cc2ccccc2)C(=O)N[C@@H](Cc2ccccc2)C(=O)N[C@H](Cc2c[nH]c3ccccc23)C(=O)N[C@@H](CCCCN)C(=O)N[C@@H]([C@@H](C)O)C(=O)N1)C(N)=O		0.16	
C[C@@H](O)[C@H](NC(=O)[C@@H]1CSSC[C@H](NC(=O)[C@@H](N)Cc2ccc(O)cc2)C(=O)N[C@@H](Cc2ccccc2)C(=O)N[C@H](Cc2c[nH]c3ccccc23)C(=O)N[C@@H](CCCCN)C(=O)N[C@@H]([C@@H](C)O)C(=O)N1C)C(N)=O (H-YCF[dW]KT[NMeC]T-NH2; disulfide 2-7)	56.2		
C[C@@H](O)[C@H](NC(=O)[C@@H]1CSSC[C@H](NC(=O)[C@@H](N)Cc2ccc(O)cc2)C(=O)N[C@@H](Cc2ccccc2)C(=O)N[C@H](Cc2c[nH]c3ccccc23)C(=O)N(C)[C@@H](CCCCN)C(=O)N[C@@H]([C@@H](C)O)C(=O)N1)C(N)=O (H-YCF[dW][NMeK]TCT-NH2; disulfide 2-7)		27.4	
C[C@@H](O)[C@@H]1NC(=O)[C@H](CCCCN)NC(=O)[C@@H](Cc2c[nH]c3ccccc23)NC(=O)[C@H](Cc2ccccc2)NC(=O)[C@@H](NC(=O)[C@H](N)Cc2ccccc2)CSSC[C@@H](C(=O)N(C)[C@H](C(N)=O)[C@@H](C)O)NC1=O		28.8	
C[C@@H](O)[C@H](NC(=O)[C@@H]1CSSC[C@H](NC(=O)[C@@H](N)Cc2ccc(O)cc2)C(=O)N[C@@H](Cc2ccccc2)C(=O)N[C@H](Cc2c[nH]c3ccccc23)C(=O)N[C@@H](CCCCN)C(=O)N(C)[C@@H]([C@@H](C)O)C(=O)N1)C(N)=O (H-YCF[dW]K[NMeT]CT-NH2; disulfide 2-7)			Kd [3]: 1000 nM
C[C@@H](O)[C@H](NC(=O)[C@@H]1CSSC[C@H](N(C)C(=O)[C@H](N)Cc2ccccc2)C(=O)N[C@@H](Cc2ccccc2)C(=O)N[C@H](Cc2c[nH]c3ccccc23)C(=O)N[C@@H](CCCCN)C(=O)N[C@@H]([C@@H](C)O)C(=O)N1)C(N)=O		0.36	
C[C@@H](O)[C@H](NC(=O)[C@@H]1CSSC[C@H](NC(=O)[C@@H](N)Cc2ccc(O)cc2)C(=O)N[C@@H](Cc2ccccc2)C(=O)N[C@H](Cc2c[nH]c3ccccc23)C(=O)N[C@@H](CCCCN)C(=O)N[C@@H]([C@@H](C)O)C(=O)N1)C(N)=O (H-YCF[dW]KTCT-NH2; disulfide 2-7)		1.11	
CN[C@H](Cc1ccccc1)C(=O)N[C@H]1CSSC[C@@H](C(=O)N[C@H](C(N)=O)[C@@H](C)O)NC(=O)[C@H]([C@@H](C)O)NC(=O)[C@H](CCCCN)NC(=O)[C@@H](Cc2c[nH]c3ccccc23)NC(=O)[C@H](Cc2ccccc2)NC1=O	1.03		Kd [4]: 4.89 nM; Kd [5]: 17.9 nM; Kd [1]: 316 nM; Kd [3]: > 1000 nM
